Screening results deposited in PubChem by The Scripps Research Institute Molecular Screening Center.
5HT1E antag: blocks the human 5-HT1E serotonin receptor. P28566. CHO 5-HT1E Ga15 NFAT-bla reporter, FRET, antagonist. inhibition, % at 6 µM. 65,000 compounds, 0.99% hits;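 active = inhibition above a set limit, the mean inhibition across every tested compound plus 3 SD, cut at about 29% in these data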;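 note: signal is the 460 over 535 nm emission ratio of beta-lactamase substrate; 0% = agonist plus DMSO wells and 100% = wells without agonist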
5HT1a antag: blocks the human serotonin 5-HT1a receptor; P08908; CHO 5-HT1a Ga15 NFAT-bla reporter, antagonist mode; inhibition, % at 10 µM; 62,000 compounds, 0.68% hits; AID 612;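 active = inhibition above the mean of all tested compounds plus 3 SD, cut at about 43% in these data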;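 note: receptor stimulated by 5-CT agonist at 100 nM near EC80; beta-lactamase reporter measured by ratiometric fluorescence of a cleavable substrate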
Target sequence (P08908 whole entry, looked up): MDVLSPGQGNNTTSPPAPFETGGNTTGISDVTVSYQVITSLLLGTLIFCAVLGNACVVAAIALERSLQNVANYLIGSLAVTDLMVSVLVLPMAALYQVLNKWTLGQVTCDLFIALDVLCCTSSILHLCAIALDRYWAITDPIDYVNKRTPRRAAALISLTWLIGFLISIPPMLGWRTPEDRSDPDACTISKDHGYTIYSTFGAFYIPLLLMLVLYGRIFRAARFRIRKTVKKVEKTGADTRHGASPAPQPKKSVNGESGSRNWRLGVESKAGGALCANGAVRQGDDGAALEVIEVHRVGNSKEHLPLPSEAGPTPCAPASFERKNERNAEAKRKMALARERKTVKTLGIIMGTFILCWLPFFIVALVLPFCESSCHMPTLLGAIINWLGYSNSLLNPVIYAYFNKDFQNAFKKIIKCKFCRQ
5HT1E ag: agonists of human 5-HT1E serotonin receptor; CHO 5-HT1E Ga15 NFAT-bla reporter, FRET; 0% DMSO wells, 100% control agonist wells; AID 574; P28566; 65,000 compounds, 0.69% hits; activation, % at 6 µM;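 active = activation above a set limit, the screen-wide mean activation plus 3 SD, cut at about 8.5% in these data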;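 note: 100% = positive control agonist at 1 µM giving full maximal response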
Jurkat viability: cytotoxic compounds reducing Jurkat cell viability. inhibition, % at 4 µM. 56,000 compounds, 1.2% hits. Jurkat E6.1 viability, ATP luminescence, 48 h;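 active = inhibition above the mean inhibition of all tested compounds plus 3 SD, cut at about 28% in these data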
HEK293 NFkB inh: lowers PMA/ionomycin-induced NF-kB signal in HEK293 cells; HEK-293 NF-kB luciferase reporter, luminescence; 62,000 compounds, 0.21% hits; inhibition, % at 3 µM;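 active = inhibition above the mean of all tested compounds plus 3 SD, cut at about 40% in these data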;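 note: 0% = stimulated DMSO wells and 100% = 10 µM reference inhibitor 5653914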
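Reagent: PMA plus ionomycin mix as NF-kB-activating stimulus. Assay system: NF-kB luciferase reporter HEK-293 cells. Technique: luminescence from luciferase substrate reagent. Incubation: 1 h compound pre-incubation, 16 h PMA/ionomycin at 37 °C. Benchmarks: DMSO only as uninhibited control, 10 µM reference inhibitor as full inhibition. Repeats: tested once.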
HTR1A agonist: activates the human 5-HT1a serotonin receptor | P08908 | CHO 5-HT1a Ga15 NFAT-bla reporter, FRET ratio; 0% basal, 100% maximal reference agonist | activation, % at 10 µM | 65,000 compounds, 0.56% hits | AID 567;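 active = activation above the screen-wide mean activation plus 3 SD, cut at about 19% in these data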;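 note: 0% = DMSO wells and 100% = 5-CT at EC100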
Numbers without * were called inactive. Most compounds without a hit are left out; they make up all but 3.3% or so of the library.

COc1ccc(CN2CCCC(C(=O)N3CCCC3)C2)cc1 (stereo not drawn) was read as 5HT1E antag -4, 5HT1a antag -7, 5HT1E ag 0, Jurkat viability -2, HEK293 NFkB inh 21 and HTR1A agonist -1.
`COc1ccc(-c2nc(C#N)c(NCc3ccc(F)cc3)o2)cc1OC` gave 5HT1E antag 30*, 5HT1a antag 3, 5HT1E ag 1, Jurkat viability 16, HEK293 NFkB inh 21 and HTR1A agonist 0.
For Cc1cccc(N2CCN(c3cccc(C)c3)C2c2cccnc2)c1 the results were 5HT1E antag -1, 5HT1a antag 2, 5HT1E ag 0, Jurkat viability 94*, HEK293 NFkB inh 7 and HTR1A agonist -2.
`COc1ccccc1N(CC(O)CN1C(=O)NC(C)(C)C1=O)S(=O)(=O)c1ccc(C)cc1` (stereo not drawn) gave 5HT1E antag 8, 5HT1a antag 5, 5HT1E ag 0, Jurkat viability -8, HEK293 NFkB inh 6 and HTR1A agonist -1.
For COc1ccc(C)cc1N(C(=O)CNC(=O)c1ccco1)C(C(=O)NC1CCCC1)c1cccnc1 (stereo not drawn) the results were 5HT1E antag 17, 5HT1a antag 9, 5HT1E ag 0, Jurkat viability 14, HEK293 NFkB inh 21 and HTR1A agonist -4.
`CCCOc1ccccc1C1CC(=O)NC2=C1C(=O)CCC2` (stereo not drawn) gave 5HT1E antag 13, 5HT1a antag 12, 5HT1E ag 0, Jurkat viability 95*, HEK293 NFkB inh 7 and HTR1A agonist -3.
For O=C(NCCc1c[nH]c2ccccc12)c1ccc(-n2cnnn2)cc1 the results were 5HT1E antag 10, 5HT1a antag 4, 5HT1E ag -1, Jurkat viability 1, HEK293 NFkB inh 3 and HTR1A agonist -4.
CCCCCCc1cc2cc(-c3nnc(-c4ccccc4O)o3)c(=O)oc2cc1O was read as 5HT1E antag -19, 5HT1E ag 5 and HTR1A agonist 49*.
For CCOc1cccc(C(=O)Nc2cccc(-c3nnc(-c4ccc(C)cc4)o3)c2)c1 the results were 5HT1E antag 7, 5HT1a antag 3, 5HT1E ag -1, Jurkat viability -5, HEK293 NFkB inh -1 and HTR1A agonist -2.
Screening CCCCCn1c(=N)n(CC(O)COc2ccccc2OC)c2ccccc21 (stereo not drawn) returned 5HT1E antag 11, 5HT1a antag 64*, 5HT1E ag 0, Jurkat viability 12, HEK293 NFkB inh 8 and HTR1A agonist 0.
For CC(=O)NC1CC(C)(C)N(OC(C)=O)C(C)(C)C1 the results were 5HT1E antag -7, 5HT1a antag 9, 5HT1E ag -1, HEK293 NFkB inh 10 and HTR1A agonist -2.
Screening CCn1ncc(C2=NOC(C(=O)NCc3ccccc3)C2)c1C (stereo not drawn) returned 5HT1E antag 37*, 5HT1a antag 10, 5HT1E ag -2, Jurkat viability 93*, HEK293 NFkB inh 21 and HTR1A agonist -5.
Cc1nc2sccn2c1-c1csc(NCc2ccccc2)n1 was read as 5HT1E antag -27, 5HT1a antag 7, 5HT1E ag 1, Jurkat viability 67*, HEK293 NFkB inh 29 and HTR1A agonist 0.
c1ccc(Cn2nnc3c(N4CCCCCC4)ncnc32)cc1 was read as 5HT1E antag 18, 5HT1a antag -15, 5HT1E ag 0, Jurkat viability 24, HEK293 NFkB inh 12 and HTR1A agonist 1.
COc1cc2c(cc1OC)CN(Cc1cccs1)CC2 was read as 5HT1E antag 0, 5HT1a antag 4, 5HT1E ag 13*, Jurkat viability -3, HEK293 NFkB inh 1 and HTR1A agonist -2.
`CCCOC(=O)c1ccc(OCC(O)CN2CCN(C(=O)c3ccccc3)CC2)cc1` (stereo not drawn) gave 5HT1E antag 0, 5HT1a antag 3, 5HT1E ag 48*, Jurkat viability 3, HEK293 NFkB inh 10 and HTR1A agonist 0.
CCOc1ccccc1C1CC(=O)NC2=C1C(=O)CCC2 (stereo not drawn) was read as 5HT1E antag 1, 5HT1a antag 7, 5HT1E ag -1, Jurkat viability 64*, HEK293 NFkB inh 20 and HTR1A agonist -2.
Screening CCOCCN1CCN(c2c(C)c(C)nc3cc(-c4cc(OC)cc(OC)c4)nn23)CC1 returned 5HT1E antag 40*, 5HT1a antag 7, 5HT1E ag 4, HEK293 NFkB inh 35 and HTR1A agonist -1.
For CCSc1nnc(NC(=O)c2cccc(OCc3c(C)noc3C)c2)s1 the results were 5HT1E antag -3, 5HT1a antag -2, 5HT1E ag -1, HEK293 NFkB inh -4 and HTR1A agonist -1.
Screening CC(C)c1ccc(S(=O)(=O)N2CCN(CC(=O)Nc3ccc4c(c3)OCO4)CC2)cc1 returned 5HT1E antag 2, 5HT1a antag -32, 5HT1E ag 0, Jurkat viability 0, HEK293 NFkB inh -2 and HTR1A agonist -3.
`O=C(CSc1ccc2nnc(-c3ccccc3)n2n1)N1CCCCC1` gave 5HT1E antag 2, 5HT1a antag -10, 5HT1E ag 0, Jurkat viability -10, HEK293 NFkB inh 14 and HTR1A agonist 2.
Screening COc1cc2c(cc1NC(=O)CSc1nnc(Cc3cccs3)n1C)oc1ccccc12 returned 5HT1E antag -3, 5HT1a antag 4, 5HT1E ag 0, Jurkat viability 8, HEK293 NFkB inh 12 and HTR1A agonist 4.
Screening Cc1c(C)c2cc(Cl)c(O)c(CN3CCN(C)CC3)c2oc1=O returned 5HT1E antag -4, 5HT1E ag 1 and HTR1A agonist 8.
CCOC(=O)C1CCN(C(=O)C2CC(=O)N(c3ccc(C)cc3)C2)CC1 (stereo not drawn) was read as 5HT1E antag -6, 5HT1a antag -7, 5HT1E ag 0, Jurkat viability 2, HEK293 NFkB inh 7 and HTR1A agonist -4.
`O=C(NCCCN1CCCC1=O)c1cccc(N2CCCC2=O)c1` gave 5HT1E antag 9, 5HT1a antag 3, 5HT1E ag -1, Jurkat viability -1, HEK293 NFkB inh 14 and HTR1A agonist -2.
For CCn1cnc2sc(C(=O)N3CCN(Cc4ccc5c(c4)OCO5)CC3)c(C)c2c1=O the results were 5HT1E antag 3, 5HT1a antag 5, 5HT1E ag 0, Jurkat viability 4, HEK293 NFkB inh 16 and HTR1A agonist -2.
COc1ccc(Nc2nc(N)nc(CSc3n[nH]c(-c4ccccc4)n3)n2)cc1 was read as 5HT1E antag 42*, 5HT1a antag 2, 5HT1E ag -1, Jurkat viability 6, HEK293 NFkB inh -14 and HTR1A agonist 0.
